UCH37 inh – inhibitors of human deubiquitinating enzyme UCH37; purified proteasome/UCH37, Ub-AMC cleavage fluorescence; AID 588478; 330,000 compounds, 0.33% hits; inhibition, % (concentration not given with the values);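 active = mean inhibition over replicate wells above about 20%, limit read from the data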;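 note: 0% = compound-free wells with enzyme and 100% = wells lacking proteasome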
Target sequence (Q9Y5K5 whole entry, looked up): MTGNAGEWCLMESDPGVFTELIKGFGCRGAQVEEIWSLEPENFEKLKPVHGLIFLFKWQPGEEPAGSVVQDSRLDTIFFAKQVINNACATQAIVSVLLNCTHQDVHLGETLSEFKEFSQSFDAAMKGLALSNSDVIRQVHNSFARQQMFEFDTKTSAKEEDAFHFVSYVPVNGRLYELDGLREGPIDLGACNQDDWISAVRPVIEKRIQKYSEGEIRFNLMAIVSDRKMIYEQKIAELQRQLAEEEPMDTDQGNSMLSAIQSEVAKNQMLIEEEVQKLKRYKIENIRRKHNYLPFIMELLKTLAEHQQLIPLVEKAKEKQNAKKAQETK
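System: Proteasome-associated human UCH37 deubiquitinase; Input: 0.15 nM proteasome in added enzyme buffer; Also added: Ub-AMC substrate from 1 µM stock; Incubation: 30 min compound-proteasome preincubation then 25 min substrate reaction, room temperature; Detection: fluorescence, ex 355 nm, em 460 nm; Read-out: % inhibition of Ub-AMC cleavage fluorescence; Benchmarks: no-proteasome and no-compound wells.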
N-glyco inh – blocks N-linked glycosylation in D54 reporter cells | D54 ERlucT glycosylation luciferase reporter, 24 h; percent of 100 nM tunicamycin response | reporter increase, % at 12.5 µM | 360,000 compounds, 0.23% hits;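 active = mean luciferase reporter signal, scaled so untreated is 0 and the glycosylation-blocking control 100, at or above a set limit in every replicate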;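 note: luciferase carries N-glycosylation sites so blocking glycosylation raises the light; 0% = median of neutral control wells and 100% = median of 100 nM tunicamycin wells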
aDG glyco up – alpha-DG glycosylation activation; 360,000 compounds, 0.22% hits; activation, % at 10 µM; Pro5-aDG cells, alpha-DG glycosylation AlphaScreen (IIH6); 0% Pro5, 100% B10-LARGE cell signal;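 active = activation of at least 8% versus controls, or a plate z-score of at least 8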;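 note: Pro5 are CHO cells carrying HIG-tagged alpha-DG that lacks glycosylation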
MsrA inh – inhibitors of bovine MsrA | purified bovine MsrA, absorbance read-out | inhibition, % at 15.5 µM | 360,000 compounds, 0.75% hits | AID 651718; in the data active = inhibition above about 4.5%;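 note: 0% = vehicle wells with enzyme and 100% = reference inhibitor wells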
bovine MsrA act – activates bovine MsrA enzyme; purified bovine MsrA, absorbance read-out; activation, % at 10.6 µM; 360,000 compounds, 0.3% hits; in the data active = activation above about 7.5%;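 note: 0% = vehicle and 100% = reference activator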
Vif inh – HIV Vif inhibition; HEK293T cells, Vif self-association by quenched fluorescence, imaging, 24 h; inhibition, % at 7.49 µM; 340,000 compounds, 0.35% hits; AID 602346; in the data active = inhibition above about 50%, passing the limit was not always enough
MsrA activ conf – bovine methionine sulfoxide reductase A activation confirmed; shares compounds with bovine MsrA act; purified bovine MsrA, absorbance read-out; activation, % at 10.6 µM; 1,000 compounds, 12% hits; in the data active = activation above about 4%;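 note: enzyme coupled to thioredoxin and thioredoxin reductase with NADPH; 0% = vehicle wells and 100% = reference activator wells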
The depositor's hits bear a star; x = not tested or not shown. An excerpt weighted towards active compounds, which were near 1.9% of everything screened.

SMILES	UCH37 inh	N-glyco inh	aDG glyco up	MsrA inh	bovine MsrA act	Vif inh	MsrA activ conf
CCOC(=O)c1cc2c(=O)n3ccccc3nc2n(CCCOC)c1=NC(=O)C(C)(C)C	-224	1	0	-1	-1	8	x
O=C1c2ccccc2-c2c1cccc2C(=O)N(CCO)CCO	4	1	0	0	12*	5	-1
COc1cc(C=NNc2ccc([N+](=O)[O-])cn2)cc(OC)c1O	7	x	x	x	x	x	x
O=C(NCSc1ccnc(SCNC(=O)c2ccccc2)n1)c1ccccc1	2	-1	0	1	11*	0	3
COc1cc(/C=N/NC(=O)c2cccc([N+](=O)[O-])c2)ccc1OCc1ccc(C)cc1	x	-2	0	-1	8.3*	-4	-1
Cc1ccc(NC(=O)CCC(=O)NNC(=O)NC23CC4CC(CC(C4)C2)C3)cc1C	4	4	0	1	9.0*	-7	0
O=C(O)CSc1nnc(Cn2cnc3ccccc32)n1CCc1ccccc1	2	2	2	-1	8.8*	-2	-4
C=C1CCC[C@]2(C)C[C@H]3OC(=O)C(CNCCN(CC)CC)[C@H]3CC12 (some centres not stated)	6	-7	0	-1	8.4*	-2	-1
COc1ccc(CCNC(=O)CC(C)=NNC(=O)Cc2cccc3ccccc23)cc1OC	1	x	x	x	x	x	x
Cc1ccc(C)c(NC(=O)CCC(=O)NN=Cc2ccc3c(c2)OCO3)c1	8	x	x	x	x	x	x
OC[C@@H]1CN(Cc2ccc3c(c2)OCO3)C[C@H](n2cnc3c(N4CCOCC4)ncnc32)O1	x	1	0	1	7.8*	-3	0
Cc1ccc(-c2ccc(C=NNC(=O)c3cc4c(ccc5ccccc54)o3)o2)cc1[N+](=O)[O-]	4	x	x	x	x	x	x
Cc1cc(C)nc(SCc2ccc(C(=O)NN=CC3CCCCC3)cc2)n1	1	x	x	x	x	x	x
CCC(=O)Nc1nc(CC(=O)Nc2ccccc2)cs1	4	1	0	0	9.4*	-16	0
CC(=O)c1ccc(-n2c(C)c(C(C)=O)c3cc(O)ccc32)cc1	4	-10	0	1	-3	-2	x
O=C(NN=C1CCc2ccccc21)c1ccncc1	-1	x	x	x	x	x	x
COc1ccc(C=NNC(=O)c2sccc2C)c2ccccc12	-47	x	x	x	x	x	x
Nc1nonc1-n1nnc(C(=O)NN=Cc2ccc(OCc3ccccc3F)cc2)c1CNc1ccccc1	3	x	x	x	x	x	x
Cc1ccc(OCC(=O)Nn2c(C)nc3ccccc3c2=O)c(C(C)C)c1	0	-1	0	0	8.2*	-5	-3
O=C(Nc1ccccc1C(=O)NN=Cc1ccc(F)cc1)c1ccccc1Br	1	x	x	x	x	x	x
C=CCOc1ccc(/C=C/C(C)=NO)cc1	2	x	x	x	x	x	x
COc1cccc2cc(-c3cc(=O)oc4cc(C)c(OCC(C)=O)cc34)oc12	-44	3	0	0	-7	-4	x
Nn1c(SCC(=O)Nc2ccc(F)c(F)c2)nnc1C1CCCCC1	4	7	0	0	9.3*	-2	-2
C=CCc1c(C)nc(C)nc1NN=Cc1ccccc1	10	x	x	x	x	x	x
Cc1cccc(Nc2ncnc(N)n2)c1	-2	2	0	2	13*	4	-1
OCc1ccccc1SSc1ccccc1CO	0	1	0	1	11*	-4	6.4*
O=C1CCCCCC1=NNc1ccc(OCc2ccccc2)cc1	3	x	x	x	x	x	x
COc1ccccc1NC(=O)c1ccccc1C(=O)O	10	1	0	1	0	-2	x
Cc1nc2ccccn2c1-c1ccnc(=S)[nH]1	12	1	0	3	8.8*	-10	0
Nc1ncnc2nc(SCc3ccccc3)[nH]c12	2	-2	0	0	7.8*	0	0
